The target in series [1] is Transient receptor potential cation channel subfamily V member 1 (Homo sapiens, UniProt Q8NER1). Briefly: Antagonist activity at human TRPV1 assessed as inhibition of capsaicin-induced receptor activation by FLIPR assay. It is filed as functional. Put shortly:
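Human TRPV1 activated by capsaicin; inhibition read by FLIPR. IC50 is the mean of ≥3 experiments.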

For series [2], the target named is Transient receptor potential cation channel subfamily V member 1 (Rattus norvegicus, UniProt O35433). Format: functional, tissue-based, Sprague-Dawley, Dorsal root ganglion.
Chain of Transient receptor potential cation channel subfamily V member 1 (Rattus norvegicus, UniProt O35433) (O35433 whole entry): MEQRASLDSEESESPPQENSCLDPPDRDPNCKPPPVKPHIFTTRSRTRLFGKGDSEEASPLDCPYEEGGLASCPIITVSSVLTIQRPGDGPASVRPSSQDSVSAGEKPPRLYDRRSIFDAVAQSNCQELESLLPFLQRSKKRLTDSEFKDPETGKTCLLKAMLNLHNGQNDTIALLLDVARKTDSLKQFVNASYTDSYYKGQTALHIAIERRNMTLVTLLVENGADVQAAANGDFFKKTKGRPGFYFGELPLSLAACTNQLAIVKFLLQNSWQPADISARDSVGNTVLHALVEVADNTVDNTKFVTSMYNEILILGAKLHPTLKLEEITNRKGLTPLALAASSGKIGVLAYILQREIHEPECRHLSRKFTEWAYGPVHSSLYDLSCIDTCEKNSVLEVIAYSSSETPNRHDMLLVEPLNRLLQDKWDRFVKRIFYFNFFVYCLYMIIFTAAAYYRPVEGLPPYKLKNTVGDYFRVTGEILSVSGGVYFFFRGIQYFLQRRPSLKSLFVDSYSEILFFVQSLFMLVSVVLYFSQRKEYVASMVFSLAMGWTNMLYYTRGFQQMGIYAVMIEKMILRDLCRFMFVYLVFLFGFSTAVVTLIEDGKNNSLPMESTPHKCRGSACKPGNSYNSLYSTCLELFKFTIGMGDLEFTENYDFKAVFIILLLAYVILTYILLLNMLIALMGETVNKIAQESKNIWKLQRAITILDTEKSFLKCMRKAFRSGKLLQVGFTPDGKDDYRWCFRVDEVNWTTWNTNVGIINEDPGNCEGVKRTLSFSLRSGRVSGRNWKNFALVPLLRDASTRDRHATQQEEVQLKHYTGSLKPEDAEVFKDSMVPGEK
A short description of series [3]: Metabolic stability in rat liver microsomes assessed as compound remaining after 10 min. Format: ADME, Microsome. The settings on record: read-out: Stability. (In general: Microsomes from liver hold many membrane-bound enzymes, among them those of drug oxidation.)
Another series deals with Liver microsomes. Briefly: Metabolic stability in human liver microsomes assessed per mg of protein after 1 hr.
Series [4] relates to Rattus norvegicus. The series is described as follows: Antiinflammatory activity in Sprague-Dawley rat assessed as inhibition of carrageenan-induced thermal hyperalgesia at 3 mg/kg, po administered 3.5 hrs after carrageenan challenge measured after 5 hrs. Format: functional. Put shortly: (§1)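 Rat carrageenan-induced thermal hyperalgesia. Dosed orally as a suspension in 0.5% methocel; % inhibition reported at each dose.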

In series [5] the test system is Rattus norvegicus. Briefly: Antiinflammatory activity in Sprague-Dawley rat assessed as inhibition of carrageenan-induced thermal hyperalgesia at 0.3 mg/kg, po administered 3.5 hrs after carrageenan challenge measured after 5 hrs. It is filed as functional. An outline of the steps:
as §1

For series [6], the system named is Rattus norvegicus. The series is described as follows: Antiinflammatory activity in Sprague-Dawley rat assessed as inhibition of carrageenan-induced thermal hyperalgesia at 1 mg/kg, po administered 3.5 hrs after carrageenan challenge measured after 5 hrs. It is filed as functional. Put shortly: as §1
Series [7] has as its system Rattus norvegicus. The series is described as follows: Plasma concentration in Sprague-Dawley rat carrageenan-induced thermal hyperalgesia model at 1 mg/kg, po. It is filed as ADME, organism-based. On the set-up: dose 1 mg/kg, route oral. As to conditions: in vivo. Put shortly: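 Plasma sampled immediately after the carrageenan thermal hyperalgesia experiment, following oral dosing as a suspension in 0.5% methocel.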

The test system of series [8] is Rattus norvegicus. The series is described as follows: Plasma concentration in Sprague-Dawley rat carrageenan-induced thermal hyperalgesia model at 3 mg/kg, po. Set-up: dose 3 mg/kg, route oral. The settings on record: in vivo. It is filed as ADME, organism-based. Put shortly:
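Rats given compound orally as a suspension in 0.5% methocel in the carrageenan-induced thermal hyperalgesia model. Plasma sampled immediately after the CITH experiment.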

The species named for series [9] is Rattus norvegicus. The settings on record: 20 mg/kg.

In general, IC50 refers to the concentration that inhibits the measured activity by half. The term inhibition in vivo denotes the change of the read-out against control, counted positive when it falls.

Activity calls are given as the source filed them. No cut-off for these calls is given here.

Chain of Transient receptor potential cation channel subfamily V member 1 (Homo sapiens, UniProt Q8NER1) (Q8NER1 whole entry): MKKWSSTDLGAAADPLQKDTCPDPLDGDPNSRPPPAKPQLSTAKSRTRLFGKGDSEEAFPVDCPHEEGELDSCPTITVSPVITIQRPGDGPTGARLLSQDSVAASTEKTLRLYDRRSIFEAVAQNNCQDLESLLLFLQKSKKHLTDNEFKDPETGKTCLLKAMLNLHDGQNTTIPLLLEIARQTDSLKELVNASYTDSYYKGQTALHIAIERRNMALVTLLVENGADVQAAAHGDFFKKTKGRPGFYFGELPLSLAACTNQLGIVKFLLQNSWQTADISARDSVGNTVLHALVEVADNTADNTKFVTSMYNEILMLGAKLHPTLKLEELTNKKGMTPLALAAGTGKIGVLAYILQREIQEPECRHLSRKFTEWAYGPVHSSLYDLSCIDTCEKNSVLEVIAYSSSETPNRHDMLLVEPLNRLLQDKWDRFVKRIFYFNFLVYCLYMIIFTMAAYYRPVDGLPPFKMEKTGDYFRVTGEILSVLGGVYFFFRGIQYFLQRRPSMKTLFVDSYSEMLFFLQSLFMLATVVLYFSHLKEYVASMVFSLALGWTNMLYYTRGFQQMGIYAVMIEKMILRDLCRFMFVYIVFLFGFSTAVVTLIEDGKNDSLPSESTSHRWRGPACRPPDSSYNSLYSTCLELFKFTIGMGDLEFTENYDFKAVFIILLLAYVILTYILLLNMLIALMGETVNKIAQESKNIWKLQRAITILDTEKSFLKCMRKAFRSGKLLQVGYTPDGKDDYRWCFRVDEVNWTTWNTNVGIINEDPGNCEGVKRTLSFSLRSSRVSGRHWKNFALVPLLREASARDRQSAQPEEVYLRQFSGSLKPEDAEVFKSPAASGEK

For the molecule `N#Cc1nc(Nc2ccnc3nc(-c4ncccc4C(F)(F)F)ccc23)ncc1C(F)(F)F`, the IC50 is 25.4 nM in series [1] and “Not Active” in series [2].
As for `FC(F)(F)c1cnc(Nc2ccnc3nc(-c4ncccc4C(F)(F)F)ccc23)nc1Cl`, the IC50 in series [1] is 81 nM; in series [2] it was “Not Active”.
In the same order, the values of `FC(F)(F)c1ccc(Nc2ccnc3nc(-c4ncc(Br)cc4C(F)(F)F)cnc23)nc1` are 30 nM and “Not Active”.
In the case of `FC(F)(F)c1cnc(Nc2ccnc3nc(-c4ncccc4C(F)(F)F)ccc23)nc1`, the IC50 in series [1] was 4.4 nM; in series [2] (read-out: IC50) it was 4.6 nM. Besides, the remaining at 10 min in series [3] stood at 100%. The Stability in the series with Liver microsomes came out at 204 pmol. Moreover, the inhibition in vivo at 3 mg/kg with Rattus norvegicus [4] is 78%.
For the molecule `FC(F)(F)c1ccc(Nc2ccnc3nc(-c4nnccc4C(F)(F)F)ccc23)nc1`, the IC50 was 8.4 nM in series [1] and 7.1 nM in series [2] (read-out: IC50).
Take `O=C(O)c1nc(Nc2ccnc3nc(-c4ncccc4C(F)(F)F)ccc23)ncc1C(F)(F)F`: the IC50 in [1] is 1450 nM; in series [2] it was “Not Active”.
The corresponding values for `N#Cc1cnc(-c2cnc3c(Nc4ccc(C(F)(F)F)cn4)ccnc3n2)c(C(F)(F)F)c1` are 15 nM and “Not Active”.
In the same order, the values of `O=C(O)c1cnc(-c2cnc3c(Nc4ccc(C(F)(F)F)cn4)ccnc3n2)c(C(F)(F)F)c1` are 27 nM and “Not Active”.
In the same order, the values of `FC(F)(F)c1ccc(Nc2ccnc3nc(-c4ccncc4C(F)(F)F)ccc23)nc1` are 161 nM and “Not Active”.
With `FC(F)(F)c1ccc(Nc2ccnc3nc(-c4ncncc4C(F)(F)F)ccc23)nc1`, the IC50 is 134 nM in series [1] and “Not Active” in [2].
The corresponding values for `NC(=O)c1ccnc(-c2ccc3c(Nc4ccc(C(F)(F)F)cn4)ccnc3n2)c1C(F)(F)F` are 13 nM and “Not Active”.
As to `O=C(O)c1ccnc(-c2ccc3c(Nc4ccc(C(F)(F)F)cn4)ccnc3n2)c1C(F)(F)F`, the results for the IC50 in [1] and in series [2] were 607 nM and “Not Active”, respectively.
For `FC(F)(F)c1ccc(Nc2ccnc3nc(-c4ncccc4C(F)(F)F)cnc23)nc1`, the IC50 in [1] is 0.2 nM; in [2] it was “Not Active”. Moreover, in series [3], the remaining at 10 min worked out at 100%. In addition, the Stability in the series on Liver microsomes is on record as under 5 pmol. Besides, the inhibition in vivo at 0.3 mg/kg with Rattus norvegicus [5] amounted to 85%. The inhibition in vivo at 3 mg/kg with Rattus norvegicus [4] stood at 134%.
With `FC(F)(F)c1csc(Nc2ccnc3nc(-c4ncccc4C(F)(F)F)ccc23)n1`, the IC50 is 47 nM in series [1] and “Not Active” in series [2].
As to `FC(F)(F)c1ccc(Nc2ccnc3nc(-c4ncsc4C(F)(F)F)ccc23)nc1`, the IC50 in series [1] was 12 nM; in series [2], “Not Active”. For the same molecule, the remaining at 10 min in series [3] was found to be 100%. In the series on Liver microsomes, the Stability is on record as 356 pmol.
Regarding `FC(F)(F)c1ccc(Nc2ccnc3nc(-c4ncccc4C(F)(F)F)ccc23)nc1`, the remaining at 10 min in [3] is 100%. In the series on Liver microsomes, the Stability was determined as 169 pmol. Further, the inhibition in vivo at 1 mg/kg in the series with Rattus norvegicus [6] was determined as 66%. For the same molecule, in series [2] (read-out: IC50), the IC50 was 3.2 nM. For the same molecule, the concentration amounted to 300 nM in the series with Rattus norvegicus [7] and 1400 nM in the series with Rattus norvegicus [8]. For the same molecule, the inhibition in vivo at 3 mg/kg with Rattus norvegicus [4] came out at 115%. Moreover, in “Inhibition of MAOB”, the INH turned out to be 2.2 nM.
`COc1ccc2cc([C@H](C)C(=O)O)ccc2c1`: the inhibition result in the series filed under Rattus norvegicus [9] was “Active”.
Turning to `NC(=O)c1nc(Nc2ccnc3nc(-c4ncccc4C(F)(F)F)ccc23)ncc1C(F)(F)F`, the IC50 in series [1] is 48.7 nM; in series [2], “Not Active”.
Turning to `C[C@@H]1CN(c2ncccc2C(F)(F)F)CCN1C(=O)Nc1ccc(C(F)(F)F)cc1`, in “Inhibition of MAOB”, the INH was determined as 17 nM.
As to `FC(F)(F)c1cnc(Nc2ccnc3nc(-c4ncccc4C(F)(F)F)ccc23)cn1`, the IC50 in [1] amounted to 5.5 nM; in [2] (read-out: IC50), 6.3 nM.
